# Test results taken from ChEMBL document CHEMBL1949637, “Anticancer effects of the metabolic products of the resveratrol analogue, DMU-212: structural requirements for potency” (Eur J Med Chem, 2011).
# The source made the active and inactive calls. The calls are words filed in the database; no cut-off is given here.
# How the values were obtained:
# Format in all cases: functional, cell-based
# [1] = test system: MCF7; experiment: Antimitotic activity in human MCF7 cells assessed as decrease in localization of beta-tubulin expression around cell nucleus at 30 uM after 24 hrs by immunofluorescence staining
# In short: (§1)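 MCF-7 cells seeded on coverslips in 24-well plates, 8 × 10⁴ cells/well, exposed to 10 or 30 μM for 24 or 48 h. Fixed, permeabilised, then stained 1 h at room temperature with anti-β-tubulin (1:200 in PBS/1% FBS). Secondary was AlexaFluor-conjugated anti-mouse IgG (1:500), 1 h in the dark. Read by fluorescence microscopy.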
# [2] = test system: MCF7; experiment: Induction of apoptosis in human MCF7 cells assessed as nuclear fragmentation at 10 uM after 24 hrs using DAPI staining by immunofluorescence method
# In short: (§2)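 MCF-7 cells grown on coverslips (8 × 10⁴ cells/well) and treated 24 h at 10 or 30 μM. Fixed, permeabilised and processed as for β-tubulin immunostaining. DAPI working solution applied at 1:100 for 5 min. Fragmented nuclei scored by fluorescence microscopy.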
# [3] = test system: HepG2; experiment: Induction of apoptosis in human HepG2 cells assessed as increase of ratio of Bax to Bcl-xL mRNA level at 20 to 40 uM after 24 hrs by RT-PCR analysis
# [4] = test system: MCF7; experiment: Downregulation of beta-tubulin expression in human MCF7 cells at >30 uM after 24 hrs by Western blot analysis
# In short: (§3)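 MCF-7 or HepG2 cells seeded at 3 × 10⁵ cells/mL in 6-well plates and treated 24 h at 37 °C with 0, 30, 40 or 50 μM. Lysed in buffer with protease inhibitors and 1 mM DTT, then sonicated. Lysates run on SDS-PAGE (10% resolving gel), wet-blotted to PVDF and probed overnight at 4 °C. Antibodies were anti-β-tubulin 1:400, p53 1:200, cyclin D1 1:200; β-actin 1:400 served as loading reference. Detection by ECL.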
# [5] = test system: MCF7; experiment: Cell cycle arrest in human MCF7 cells assessed as accumulation at S phase at 10 uM after 24 hrs using propidium iodide staining by flow cytometry
# In short: (§4)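 Cells cultured in T75 flasks, serum-starved 24 h, then exposed to 10 μM for 24 h. Trypsinised, washed in PBS and fixed in 70% ethanol for at least 2 h. Stained with propidium iodide 50 μg/mL containing RNase A 100 μg/mL. DNA content read by flow cytometry on at least 10,000 events. Percentage of cells in each phase recorded.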
# [6] = test system: MCF7; experiment: Induction of apoptosis in human MCF7 cells assessed as increase of ratio of Bax to Bcl-xL mRNA level at 30 to 40 uM after 24 hrs by RT-PCR analysis
# [7] = test system: MCF7; experiment: Induction of apoptosis in human MCF7 cells assessed as down-regulation of Bcl-xL mRNA level after 24 hrs by RT-PCR analysis
# [8] = test system: HepG2; experiment: Cell cycle arrest in human HepG2 cells assessed as accumulation at G2/M phase at 10 uM after 24 hrs using propidium iodide staining by flow cytometry; in short: as §4
# [9] = test system: MCF7; experiment: Antimitotic activity in human MCF7 cells assessed as decrease in localization of beta-tubulin expression around cell nucleus at 30 uM after 48 hrs by immunofluorescence staining; in short: as §1
# [10] = test system: HepG2; experiment: Induction of apoptosis in human HepG2 cells assessed as upregulation of Bax mRNA level after 24 hrs by RT-PCR analysis
# [11] = test system: MCF7; experiment: Cytotoxicity against human MCF7 cells up to 20 uM after 96 hrs by MTT assay
# [12] = test system: MCF7; experiment: Antimitotic activity in human MCF7 cells assessed as effect on beta-tubulin distribution at 10 uM after 24 hrs by immunofluorescence staining; in short: as §1
# [13] = test system: MCF7; experiment: Induction of apoptosis in human MCF7 cells assessed as nuclear fragmentation at 30 uM after 24 hrs using DAPI staining by immunofluorescence method; in short: as §2
# [14] = test system: HepG2; experiment: Cell cycle arrest in human HepG2 cells assessed as accumulation at S phase at 10 uM after 24 hrs using propidium iodide staining by flow cytometry; in short: as §4
# [15] = test system: MCF7; experiment: Cell cycle arrest in human MCF7 cells assessed as accumulation at G1 phase at 10 uM after 24 hrs using propidium iodide staining by flow cytometry; in short: as §4
# [16] = test system: MCF7; experiment: Downregulation of cyclin D1 expression in human MCF7 cells after 24 hrs by Western blot analysis; in short: as §3
# [17] = test system: MCF7; experiment: Cell cycle arrest in human MCF7 cells assessed as accumulation at G2/M phase at 10 uM after 24 hrs using propidium iodide staining by flow cytometry; in short: as §4
# [18] = test system: HepG2; experiment: Downregulation of cyclin D1 expression in human HepG2 cells after 24 hrs by Western blot analysis; in short: as §3
# [19] = test system: MCF7; experiment: Induction of apoptosis in human MCF7 cells assessed as upregulation of Bax mRNA level after 24 hrs by RT-PCR analysis
# [20] = test system: HeLa; experiment: Cytotoxicity against human HeLa cells after 96 hrs by MTT assay
# In short: (§5)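 Cells plated in 96-well plates and allowed 24 h growth. Medium was replaced with serial dilutions, 0.079–20 μM, for 96 h. Viability read spectrophotometrically by MTT reduction. IC₅₀ values taken from at least 3 experiments. MCF-7 cells were kept in RPMI-1640 and HepG2/HeLa in DMEM, each with 10% heat-inactivated FCS.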
# [21] = test system: HepG2; experiment: Cytotoxicity against human HepG2 cells up to 20 uM after 96 hrs by MTT assay
# [22] = test system: HeLa; experiment: Cell cycle arrest in human HeLa cells assessed as accumulation at G2/M phase at 10 uM after 24 hrs using propidium iodide staining by flow cytometry; in short: as §4
# [23] = test system: HepG2; experiment: Downregulation of beta-tubulin expression in human HepG2 cells at >30 uM after 24 hrs by Western blot analysis; in short: as §3
# [24] = test system: HepG2; experiment: Cell cycle arrest in human HepG2 cells assessed as accumulation at G1 phase at 10 uM after 24 hrs using propidium iodide staining by flow cytometry; in short: as §4
# [25] = test system: HepG2; experiment: Upregulation of p53 protein expression in human HepG2 cells after 24 hrs by Western blot analysis; in short: as §3
# [26] = test system: MCF7; experiment: Upregulation of p53 protein expression in human MCF7 cells after 24 hrs by Western blot analysis; in short: as §3
# [27] = test system: HepG2; experiment: Induction of apoptosis in human HepG2 cells assessed as effect on Bcl-xL mRNA level after 24 hrs by RT-PCR analysis
# [28] = test system: HepG2; experiment: Cytotoxicity against human HepG2 cells after 96 hrs by MTT assay; details: HepG2, 96 h; in short: as §5
# [29] = test system: MCF7; experiment: Cytotoxicity against human MCF7 cells after 96 hrs by MTT assay; details: MCF7, 96 h; in short: as §5
Compound,Activity [1],Activity [2],Activity [4],Activity [5],Activity [8],Activity [9],Activity [11],Activity [12],Activity [13],Activity [14],Activity [15],Activity [16],Activity [17],Activity [18],Activity [20],Activity [21],Activity [22],Activity [23],Activity [24],Activity [25],further results
COc1ccc(/C=C/c2cc(OC)c(OC)c(OC)c2)cc1O,Active,inactive,Active,Active,Active,Active,Active,inactive,Active,Active,Active,Dose-dependent effect,Active,Dose-dependent effect,Active,Active,Active,Active,Active,Dose-dependent effect,Activity [3]: Active; Activity [6]: Active; Activity [7]: Active; Activity [10]: Dose-dependent effect; Activity [19]: Dose-dependent effect; Activity [26]: Dose-dependent effect; Activity [27]: inactive
COc1ccc(/C=C/c2cc(O)c(OC)c(OC)c2)cc1,,,,,,,inactive,,,,,,,,,inactive,,,,,
COc1cc(/C=C/c2ccc(O)cc2)cc(OC)c1OC,,,,,,,inactive,,,,,,,,,inactive,,,,,
COc1ccc(/C=C/c2cc(OC)c(OC)c(OC)c2)cc1,Active,inactive,Active,Active,Active,Active,,inactive,Active,Active,Active,Dose-dependent effect,Active,Dose-dependent effect,Active,,Active,Active,Active,Dose-dependent effect,IC50 [28]: 300 nM; IC50 [29]: 300 nM; Activity [26]: Dose-dependent effect
COc1ccc(/C=C/c2cc(OC)c(O)c(OC)c2)cc1,,,,,,,inactive,,,,,,,,,inactive,,,,,
